HIV Rev-RRE inh – inhibitors of HIV-1 Rev-RRE RNA interaction; hit rate 0.79% among 97,000; AID 704; P05866; Rev peptide-RRE RNA binding, FRET; inhibition, % at 8 µM;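 active = inhibition above the screen-wide mean plus 3 SD, cut at about 35% in these data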;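 note: 0% = median DMSO wells and 100% = median Neomycin B control wells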
Target sequence (P05866 whole entry, looked up): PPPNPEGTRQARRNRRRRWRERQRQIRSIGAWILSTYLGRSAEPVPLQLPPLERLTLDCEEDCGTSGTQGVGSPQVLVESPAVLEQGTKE
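System: Cy5-labelled duplex RRE RNA binding fluorescein-labelled HIV Rev peptide; Signal: fluorescein-to-Cy5 FRET, 480 nm excitation; Also added: labelled Rev peptide; Compound: one concentration, 8 µM nominal; Buffer or medium: HEPES pH 7.5 salt buffer with EDTA; Read-out: % inhibition of FRET ratio versus controls; Schedule: 5 min preincubation and 15 min binding, 25 °C.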
ERa coact pot – enhances coactivator binding to human estrogen receptor alpha; hit rate 1.3% among 86,000; P03372; AID 639; coactivator binding (% of control), % at 25.6 µM; TR-FRET ERalpha-LBD/SRC-Cy5 coactivator binding, 2 h; 100 = basal binding, no effect; in the data active = activity above about 200%;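 note: binding measured in presence of low estradiol as agonist stimulus; 0% = peptide alone without receptor and 100% = receptor with peptide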
ERb SRC1 inh – ER-beta (human) coactivator binding inhibition. Q92731. TR-FRET ER-beta LBD / SRC1-Cy5 peptide binding; receptor agonist-loaded with 1 µM estradiol. inhibition, % at 25.6 µM. hit rate 1.3% among 86,000. AID 633;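 active = compounds whose percent inhibition of the receptor-coactivator binding signal exceeds about 50% in the single-dose screen, limit read from the data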;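 note: 0% = receptor plus peptide wells without compound and 100% = peptide-only wells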
sEH activator – activators of human soluble epoxide hydrolase. P34913. purified human sEH enzymatic activity, activator screen. activation, % at 2 µM. hit rate 0.04% among 91,000. AID 717; in the data active = activation above about 37%
sEH inh – soluble epoxide hydrolase (human) inhibition. hit rate 0.34% among 91,000. recombinant human sEH enzymatic activity assay. inhibition, % at 2 µM. AID 707; in the data active = inhibition above about 80%
ERa coact inh – ER-alpha (human) coactivator binding inhibition; P03372; TR-FRET ER-alpha LBD / SRC-1 peptide, estradiol-bound; inhibition, % at 25.6 µM; hit rate 1.7% among 86,000; AID 629; in the data active = inhibition above about 50%;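 note: 0% = receptor plus peptide control and 100% = peptide only without receptor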
Starred values were filed as active, the others as inactive; x = no result given; + = active, no number; [ ] = remark or other dose. An excerpt weighted towards active compounds, which were near 3.5% of everything screened.

SMILES	HIV Rev-RRE inh	ERa coact pot	ERb SRC1 inh	sEH activator	sEH inh	ERa coact inh
CCOC(=O)CCn1c(=O)c2c(nc(Br)n2Cc2ccccc2)n(C)c1=O	3	119	1	x	x	-4
O=c1[nH]c2cc3c(cc2cc1CN(Cc1nnnn1CC1CCCO1)C1CCCC1)OCO3 (configuration not stated)	4	107	3	-6	5	-12
O=C(c1ccc(S(=O)(=O)N2CCCCC2)cc1)c1nnc(-c2ccc(Cl)cc2)o1	9	126	3	9	-9	4
CCOC(=O)N1CCC2(CC1)C(C#N)=C(N)OC1=C2C(=O)CC(C)(C)C1	2	99	-2	-3	2	-1
COCCCn1c(Cc2csc(Nc3cccc(Cl)c3)n2)nnc1SCC(=O)OC	3	42	61*[fluorescence artefact?]	8	-8	37
Clc1cccc(-c2nnc3sc(-c4ccc5c(c4)OCO5)nn23)c1	x	199	44	x	x	55*
C/C(=N/NC(=O)c1cc2ccccc2cc1O)C1C(=O)c2ccccc2C1=O	15	21	65*[fluorescence artefact?]	8	-12	78*[fluorescence artefact?]
Clc1ccc(-c2nnc(NC3=NCCCCC3)o2)cc1	4	114	-6	-5	2	2
COc1ccc(N(C(=O)c2ccco2)C(C(=O)NC2CCCC2)c2ccc(N(C)C)cc2)cc1OC (configuration not stated)	-6	128	-7	-12	12	1
COc1cccc(/C=C2\N=C(c3c(-c4ccccc4)noc3C)OC2=O)c1OC	2	87	39	13	-13	68*
O=C(Nc1nncs1)C1c2ccccc2Oc2ccccc21	5	112	-8	13	-11	-1
CCc1nc(SCC(N)=O)c2c(=O)n(C)c(=O)n(C)c2n1	5	92	4	-2	3	17
CCCCn1c(SCC(=O)NC(=O)NCc2ccco2)nc2cc(S(N)(=O)=O)ccc21	1	80	43	-3	3	58*[fluorescence artefact?]
Cc1cc(NC(=O)CSc2nc3c(c(=O)n2CCc2ccccc2)SC(C)C3)no1 (configuration not stated)	x	105	10	x	x	79*
O=C(COc1ccc2ccccc2c1)NCCNC(=O)COc1ccc2ccccc2c1	3	317*[fluorescence artefact?]	-4	0	-4	11
COCCNC(=O)Cn1nc(C(F)(F)F)c(Br)c1C	x	109	-10	x	x	-7
CCCCCCc1cc2cc(-c3nnc(-c4cc(OC)c(OC)c(OC)c4)o3)c(=O)oc2cc1O	135*[fluorescence artefact?]	224*[fluorescence artefact?]	0	16	-15	18
Cc1ccc(N2C(=O)CC(Nc3ccccc3)C2=O)cc1 (configuration not stated)	7	156	1	-3	1	-6
Cc1nc(Oc2cccc(Cl)c2)c2oc3ccccc3c2n1	5	93	74*[fluorescence artefact?]	-2	-1	1
O=C(Cc1cccs1)Nc1nnc(CCc2ccccc2)s1	10	103	19	-2	3	16
CCc1nc(N2CCCC2)c(C#N)c2c1CCCC2	20	118	-6	14	-14	-8
CCOC(=O)c1cnc(Nc2nc3ccccc3o2)nc1CSc1ncccn1	7	212*[fluorescence artefact?]	3	6	-11	55*
Cc1cc(-c2nnc3sc(-c4ccc(Cl)cc4Cl)nn23)n[nH]1	-3	360*	25	-7	7	23
CCc1nc(SCC(=O)Nc2ccc3c(c2)OCCO3)c2oc3ccccc3c2n1	-5	233*[fluorescence artefact?]	57*[fluorescence artefact?]	-40	39	64*[fluorescence artefact?]
Cc1cc(C)cc(OCc2nc3ncc(Br)cc3[nH]2)c1	23	333*[fluorescence artefact?]	42	4	-3	57*
O=C(Nc1cccc(F)c1)NC1CCCCC1	1	117	-1	-88	88*	-7
CCCc1cc(=O)oc2cc(OCC(=O)N3CCc4ccccc43)ccc12	4	335*[fluorescence artefact?]	20	-1	2	12
CSc1nc2ncc3c(n2n1)CC1c2ccccc2CCN1C3=O (configuration not stated)	4	x	x	4	-5	x
N=C1C(c2nc(-c3ccc(F)cc3)cs2)=C(O)CN1CCCN1CCOCC1	5	92	-1	-15	13	-3
COC(=O)/C(=C\Nc1ccc(Cl)cc1Cl)NC(=O)c1ccc(Cl)cc1Cl	9	52	46	-5	7	74*[fluorescence artefact?]

Compound activity as filed in PubChem.
